We go through 15 compounds from ChEMBL document CHEMBL2177092, “Phosphoramidate ProTides of the anticancer agent FUDR successfully deliver the preformed bioactive monophosphate in cells and confer advantage over the parent nucleoside” (J Med Chem, 2011).

For assay [1], the system named is L1210. The assay can be described thus: Ratio of IC50 for Mycoplasma hyorhinis-infected mouse L1210 cells to IC50 for mouse L1210/0 cells after 48 hrs by cell counting. The assay is classed as functional. Summed up: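 Murine L1210/0 cells were compared with L1210/TK cells, selected for resistance to 5-bromo-2'-dUrd, and with L1210.Hyor cells, chronically infected with Mycoplasma hyorhinis. Cells were grown in DMEM with 10% FBS, 10 mM Hepes and 1 mM pyruvate at 37 °C and 5% CO2, then seeded at 60 000 cells/well with compound. They were Coulter-counted after 48 h. […] Mean of 2–4 experiments.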

The subject of assay [2] is L1210. The assay can be described thus: Cytostatic activity against Mycoplasma hyorhinis-infected mouse L1210 cells after 48 hrs by cell counting. The assay is classed as functional, cell-based. As to conditions: L1210, 48 h. Summed up: (§1)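 Suspension leukemia cells in DMEM with 10% FBS, 10 mM Hepes and 1 mM sodium pyruvate at 37 °C under 5% CO2. Seeded at 60 000 cells/well with graded compound levels. Grown 48 h (L1210) or 72 h (CEM), then counted by Coulter counter. Mean ± SD of two to four independent experiments.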

Assay [3] relates to HeLa. The assay can be described thus: Cytostatic activity against human HeLa cells […] by cell counting. The assay is classed as functional, cell-based.
Assay [4] deals with HeLa. The assay can be described thus: Cytostatic activity against thymidine-kinase deficient human HeLa cells […]. The class given is functional, cell-based.
Assay [5] relates to CCRF-CEM. The assay can be described thus: Cytostatic activity against thymidine-kinase deficient human CEM cells after 72 hrs by cell counting. The class given is functional, cell-based. The procedure, abridged: as §1
Assay [6] relates to CCRF-CEM. The assay can be described thus: Cytostatic activity against human CEM/0 cells after 72 hrs by cell counting. The class given is functional, cell-based. Summed up:
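Suspension leukemia cells in DMEM with 10% FBS, 10 mM Hepes and 1 mM sodium pyruvate at 37 °C under 5% CO2. Seeded at 60 000 cells/well with graded compound levels. Grown 48 h (L1210) or 72 h (CEM), then counted by Coulter counter. […] Mean ± SD of two to four independent experiments.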

A short description of assay [7]: Cytostatic activity against mouse L1210/0 cells after 48 hrs by cell counting. The assay is classed as functional, cell-based. To be noted: L1210/0, 48 h. Summed up: as §1
In assay [8] the test system is L1210. The assay can be described thus: Cytostatic activity against thymidine-kinase deficient mouse L1210 cells after 48 hrs by cell counting. The class given is functional, cell-based. As to conditions: L1210, 48 h. The procedure, abridged:
as §1

Turning to `O=C(OCc1ccccc1)[C@@H]1CCCN1P(=O)(OC[C@H]1O[C@@H](n2cc(F)c(=O)[nH]c2=O)C[C@@H]1O)Oc1cccc2ccccc12` (mixture of isomers), in the assay with L1210 [1], the “Ratio IC50” value worked out at 2.5. Besides, the IC50 in the assay with L1210 [2] was 650 nM; in the assay on HeLa [3] it was 1200 nM; in the assay on HeLa [4] it was 26000 nM; in the assay on CCRF-CEM [5], 32000 nM; in the assay with CCRF-CEM [6] it was 890 nM; in assay [7], 260 nM. In the assay with L1210 [8], this compound gave an IC50 of 25000 nM.
With `CCCCCOC(=O)C(C)(C)NP(=O)(OC[C@H]1O[C@@H](n2cc(F)c(=O)[nH]c2=O)C[C@@H]1O)Oc1cccc2ccccc12` (mixture of isomers), the “Ratio IC50” value in the assay on L1210 [1] was 0.42. Besides, the half-inhibitory concentration (IC50) with L1210 [2] was determined as 19 nM; with HeLa [3] it was 120 nM; with HeLa [4] it was 2300 nM; with CCRF-CEM [5] it was 5400 nM; with CCRF-CEM [6], 140 nM; in assay [7], 45 nM. Further, in the assay on L1210 [8], the 50% inhibitory concentration (IC50) came to 300 nM.
On to `C[C@H](NP(=O)(OC[C@H]1O[C@@H](n2cc(F)c(=O)[nH]c2=O)C[C@@H]1O)Oc1cccc2ccccc12)C(=O)OC1CCCCC1` (mixture of isomers), for which, in the assay with L1210 [1], the “Ratio IC50” value was 1.4. Also, the half-maximal inhibitory concentration (IC50) in the assay with L1210 [2] was 49 nM; with HeLa [3], 90 nM; with CCRF-CEM [5] it was 1000 nM; with CCRF-CEM [6], 57 nM; in assay [7], 36 nM; in the assay on L1210 [8], 150 nM.
Regarding `C[C@H](NP(=O)(OC[C@H]1O[C@@H](n2cc(F)c(=O)[nH]c2=O)C[C@@H]1O)Oc1cccc2ccccc12)C(=O)OCC(C)(C)C` (mixture of isomers), the “Ratio IC50” value in the assay with L1210 [1] came to 1.9. In addition, the IC50 in the assay with L1210 [2] amounted to 180 nM; in the assay with HeLa [3] it was 700 nM; in the assay on HeLa [4], 32000 nM; in the assay with CCRF-CEM [5], 6700 nM; in the assay on CCRF-CEM [6] it was 490 nM; in assay [7] it was 93 nM. In addition, in the assay with L1210 [8], the half-maximal inhibitory concentration (IC50) is 1200 nM.
Consider `C[C@H](NP(=O)(OC[C@H]1O[C@@H](n2cc(F)c(=O)[nH]c2=O)C[C@@H]1O)Oc1cccc2ccccc12)C(=O)OCCC(C)(C)C` (mixture of isomers), for which, in the assay on L1210 [1], the “Ratio IC50” value stood at 2.7. Also, the IC50 was found to be 32 nM in the assay on L1210 [2]; 78 nM with HeLa [3]; 1300 nM in the assay with HeLa [4]; 190 nM with CCRF-CEM [5]; 53 nM in the assay on CCRF-CEM [6]; 12 nM in assay [7]. This compound displayed an IC50 with L1210 [8] of 62 nM.
As for `C[C@H](NP(=O)(OC[C@H]1O[C@@H](n2cc(F)c(=O)[nH]c2=O)C[C@@H]1O)Oc1cccc2ccccc12)C(=O)OCC1CC1` (mixture of isomers), the “Ratio IC50” value in the assay on L1210 [1] was determined as 2.2. Moreover, the IC50 in the assay on L1210 [2] came to 31 nM; in the assay on HeLa [3], 68 nM; in the assay with HeLa [4], 1400 nM; in the assay on CCRF-CEM [5], 1100 nM; with CCRF-CEM [6], 59 nM; in assay [7], 14 nM. The IC50 with L1210 [8] is 120 nM.
As for `C[C@H](NP(=O)(OC[C@H]1O[C@@H](n2cc(F)c(=O)[nH]c2=O)C[C@@H]1O)Oc1cccc2ccccc12)C(=O)OC1Cc2ccccc2C1` (mixture of isomers), the “Ratio IC50” value with L1210 [1] was determined as 1.08. Besides, the IC50 came out at 42 nM in the assay with L1210 [2]; 100 nM in the assay on HeLa [3]; 7100 nM with HeLa [4]; 1000 nM in the assay on CCRF-CEM [5]; 79 nM in the assay with CCRF-CEM [6]; 39 nM in assay [7]. In the assay on L1210 [8], the IC50 was 40000 nM.
With `C[C@H](NP(=O)(OC[C@H]1O[C@@H](n2cc(F)c(=O)[nH]c2=O)C[C@@H]1O)Oc1cccc2ccccc12)C(=O)OC1CCOCC1` (mixture of isomers), the “Ratio IC50” value in the assay with L1210 [1] was found to be 11.7. For the same compound, the IC50 with L1210 [2] was 480 nM; with HeLa [3], 130 nM; with HeLa [4], 15000 nM; in the assay on CCRF-CEM [5], 43000 nM; in the assay on CCRF-CEM [6] it was 110 nM; in assay [7], 41 nM. For the same compound, the IC50 in the assay on L1210 [8] turned out to be 27000 nM.
Regarding `CC(C)[C@H](NP(=O)(OC[C@H]1O[C@@H](n2cc(F)c(=O)[nH]c2=O)C[C@@H]1O)Oc1cccc2ccccc12)C(=O)OC1CCCCC1` (mixture of isomers), the “Ratio IC50” value in the assay with L1210 [1] amounted to 1.08. Moreover, the IC50 with L1210 [2] was determined as 1290 nM; in the assay on HeLa [3], 670 nM; in the assay on HeLa [4], 27000 nM; with CCRF-CEM [5] it was 46000 nM; with CCRF-CEM [6], 800 nM; in assay [7], 1200 nM. The same compound yielded an IC50 in the assay with L1210 [8] of 35000 nM.
For `CCCCCOC(=O)[C@H](CC(C)C)NP(=O)(OC[C@H]1O[C@@H](n2cc(F)c(=O)[nH]c2=O)C[C@@H]1O)Oc1cccc2ccccc12` (mixture of isomers), the “Ratio IC50” value with L1210 [1] is on record as 1.13. The IC50 came to 35 nM in the assay with L1210 [2]; 39 nM with HeLa [3]; 7500 nM in the assay with HeLa [4]; 15000 nM with CCRF-CEM [5]; 71 nM with CCRF-CEM [6]; 31 nM in assay [7]. In addition, in the assay with L1210 [8], the IC50 was 1200 nM.
Regarding `CC(C)C[C@H](NP(=O)(OC[C@H]1O[C@@H](n2cc(F)c(=O)[nH]c2=O)C[C@@H]1O)Oc1cccc2ccccc12)C(=O)OCc1ccccc1` (mixture of isomers), the “Ratio IC50” value in the assay with L1210 [1] is on record as 1.7. The IC50 with L1210 [2] turned out to be 48 nM; with HeLa [3] it was 80 nM; in the assay on HeLa [4] it was 9400 nM; with CCRF-CEM [5], 30000 nM; with CCRF-CEM [6], 130 nM; in assay [7], 29 nM. Further, in the assay with L1210 [8], the IC50 was 1500 nM.
On to `CCCCCOC(=O)[C@@H](NP(=O)(OC[C@H]1O[C@@H](n2cc(F)c(=O)[nH]c2=O)C[C@@H]1O)Oc1cccc2ccccc12)[C@@H](C)CC` (mixture of isomers), for which, in the assay on L1210 [1], the “Ratio IC50” value worked out at 1.67. Besides, the IC50 with L1210 [2] was 700 nM; in the assay on HeLa [3], 300 nM; in the assay with HeLa [4] it was 11000 nM; in the assay on CCRF-CEM [5], 17000 nM; in the assay on CCRF-CEM [6] it was 460 nM; in assay [7] it was 420 nM. In addition, in the assay on L1210 [8], the IC50 turned out to be 12000 nM.
Regarding `CCCCCOC(=O)[C@H](Cc1ccccc1)NP(=O)(OC[C@H]1O[C@@H](n2cc(F)c(=O)[nH]c2=O)C[C@@H]1O)Oc1cccc2ccccc12` (mixture of isomers), in the assay with L1210 [1], the “Ratio IC50” value came out at 4.67. In addition, the IC50 came to 140 nM in the assay with L1210 [2]; 40 nM in the assay with HeLa [3]; 6600 nM in the assay on HeLa [4]; 8300 nM in the assay on CCRF-CEM [5]; 100 nM in the assay on CCRF-CEM [6]; 30 nM in assay [7]. For the same compound, in the assay on L1210 [8], half-maximal inhibition (IC50) required 2900 nM.
In the case of `O=C(OCc1ccccc1)[C@H](Cc1ccccc1)NP(=O)(OC[C@H]1O[C@@H](n2cc(F)c(=O)[nH]c2=O)C[C@@H]1O)Oc1cccc2ccccc12` (mixture of isomers), the “Ratio IC50” value in the assay on L1210 [1] worked out at 11. Further, the IC50 in the assay on L1210 [2] came out at 230 nM; in the assay with HeLa [3], 160 nM; with HeLa [4], 6800 nM; in the assay on CCRF-CEM [5], 7200 nM; with CCRF-CEM [6] it was 100 nM; in assay [7] it was 21 nM. For the same compound, the IC50 in the assay on L1210 [8] was determined as 5600 nM.
With `CSCC[C@H](NP(=O)(OC[C@H]1O[C@@H](n2cc(F)c(=O)[nH]c2=O)C[C@@H]1O)Oc1cccc2ccccc12)C(=O)OCc1ccccc1` (mixture of isomers), the “Ratio IC50” value in the assay with L1210 [1] came out at 3.7. For the same compound, the IC50 in the assay with L1210 [2] came out at 200 nM; in the assay on HeLa [3], 87 nM; with HeLa [4] it was 8300 nM; with CCRF-CEM [5], 11000 nM; in the assay on CCRF-CEM [6], 190 nM; in assay [7] it was 54 nM. Moreover, the IC50 in the assay on L1210 [8] turned out to be 1900 nM.
